Sampled rows, rich in hits. Any-hit rate of the full collection: about 4%.
KCNK9 inh: human KCNK9 channel inhibition. Q9NPC2. HEK293 KCNK9, FluxOR thallium flux fluorescence; stronger effect = lower value. B-score at 10 µM. 310,000 compounds, 1.2% hits. AID 488922;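 active = ratio B-score over 3 SD below the library mean, with starting fluorescence within 5 SD of its mean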;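 also: negative B-score means less thallium flux so channel inhibition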
KCNQ1 act: potentiates or activates the human KCNQ1 potassium channel | P51787 | CHO-K1 KCNQ1, thallium flux FluxOR fluorescence; stronger effect = higher value | B-score at 10 µM | 310,000 compounds, 0.35% hits | AID 2648;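 active = fluorescence ratio B-score, a plate-corrected score, at least three library SD, with initial intensity B-score within 5 SD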
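Assay system: CHO-K1 cells stably expressing KCNQ1. Medium: assay buffer for compound exposure, DMSO matched across wells. Timing: 37 °C overnight plating, 90-min dark dye load, 20-min compound pretreatment. Signal: kinetic FluxOR fluorescence, 10 s baseline plus 110 s post-stimulus.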
KCNK3 inh: human KCNK3 channel inhibition, primary screen; O14649; CHO-KCNK3 thallium flux, FluxOR fluorescence; stronger effect = lower value; B-score at 10 µM; 340,000 compounds, 0.84% hits; AID 602410;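 active = B-score under library mean minus 4 SD, starting fluorescence ratio at most library mean plus 5 SD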;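 also: more negative B-score means stronger inhibition of thallium flux through KCNK3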
hERG rescue: compounds protecting human hERG from proarrhythmic drug block | 310,000 compounds, 0.51% hits | CHO-hERG, FluxOR thallium flux, dofetilide IC70 present | AID 1511 | Q12809 | activation (rescue from dofetilide block), less the hit threshold, % at 10 µM;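 active = activation above the mean of controls blocked by dofetilide plus 5 SD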;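 also: thallium influx through hERG after potassium depolarization seen as dye fluorescence rise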
KCNQ1 block: blocks the human KCNQ1 potassium channel | CHO-K1 KCNQ1, FluxOR thallium flux fluorescence; stronger effect = higher value | B-score at 10 µM | 310,000 compounds, 1.3% hits;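 active = compounds whose thallium flux B-score, printed positive for inhibition, exceeds three library SD while starting fluorescence stays within three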;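 also: channel opened by potassium depolarization with thallium stimulus after 20 min compound exposure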
PHOSPHO1 block: PHOSPHO1 (human) inhibition; Q8TCT1; recombinant PHOSPHO1, absorbance phosphatase assay; inhibition, % at 13.3 µM; 290,000 compounds, 1.1% hits; AID 1565; in the data active = inhibition above about 60%
Target sequence (Q8TCT1 whole entry, looked up): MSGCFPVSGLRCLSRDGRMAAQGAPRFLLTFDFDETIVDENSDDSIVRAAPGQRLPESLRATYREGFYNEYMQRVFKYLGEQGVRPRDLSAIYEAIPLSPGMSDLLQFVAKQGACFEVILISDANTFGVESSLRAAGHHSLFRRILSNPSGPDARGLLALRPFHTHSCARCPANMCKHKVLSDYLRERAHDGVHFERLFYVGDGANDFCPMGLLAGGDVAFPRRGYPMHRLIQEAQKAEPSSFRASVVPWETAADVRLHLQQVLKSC
KCNK9 inh conf: confirmation of human KCNK9 potassium channel inhibitors; HEK293 KCNK9 cells, FluxOR thallium flux fluorescence; inhibition, % at 10 µM; shares compounds with KCNK9 inh; 4,900 compounds, 43% hits;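 active = thallium signal inhibited by more than 5 SD of the compound-free buffer control wells, on both duplicate plates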
Kir2-1 spec: mouse Kir2.1 off-target activity of KCNK9 modulators | 4,900 compounds, 4% hits | shares compounds with KCNK9 inh | Kir2.1 cells, FluxOR thallium flux fluorescence | inhibition, % at 10 µM;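 active = thallium signal drop more than 5 SD beyond the mean of the no-compound control wells, seen in both duplicate plates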;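 also: signal is fluorescence rise after thallium addition divided by baseline fluorescence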
Target sequence (P35561 whole entry, looked up): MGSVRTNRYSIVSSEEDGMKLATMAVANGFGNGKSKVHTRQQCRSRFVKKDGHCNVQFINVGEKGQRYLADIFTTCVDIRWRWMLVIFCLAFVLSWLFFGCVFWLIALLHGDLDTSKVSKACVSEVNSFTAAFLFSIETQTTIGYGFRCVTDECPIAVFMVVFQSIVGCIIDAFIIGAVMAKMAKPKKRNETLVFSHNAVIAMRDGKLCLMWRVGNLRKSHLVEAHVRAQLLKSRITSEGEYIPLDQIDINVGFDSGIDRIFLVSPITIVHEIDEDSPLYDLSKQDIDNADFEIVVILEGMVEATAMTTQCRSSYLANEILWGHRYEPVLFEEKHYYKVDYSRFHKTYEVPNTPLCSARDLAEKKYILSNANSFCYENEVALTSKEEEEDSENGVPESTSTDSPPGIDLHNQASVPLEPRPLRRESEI
KCNK9 uninduced: second check of KCNK9 modulator effects in non-induced HEK293 cells. shares compounds with KCNK9 inh. FluxOR thallium flux. inhibition, % at 10 µM. 4,900 compounds, 40% hits;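 active = thallium signal drop beyond 5 SD of the untreated control mean, on both duplicate plates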
KCNK3 inh conf: confirmation of human KCNK3 two-pore domain potassium channel inhibitors; AID 651638; 2,400 compounds, 99% hits; CHO-KCNK3 thallium flux, FluxOR fluorescence; 0% buffer, 100% carvedilol maximal block; shares compounds with KCNK3 inh; ratio percent of control, % at 10 µM;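 active = ratio percent of control, averaged over triplicates, above buffer control mean plus 5 SD, cut at about 64% in these data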;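 also: ratio is the fluorescence rise from min to max over baseline after thallium stimulus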
KCNK3 noninduced: counter-screen for KCNK3 inhibitors: effect in non-induced cells; shares compounds with KCNK3 inh; non-induced KCNK3 parental cells, FluxOR thallium flux; stronger effect = lower value; thallium flux ratio (lower = more inhibition) at 10 µM; 2,400 compounds, 40% hits; AID 651747;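 active = thallium flux ratio, averaged over three wells, more than 5 SD below the buffer control mean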;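 also: host cells are CHO cells without KCNK3 induction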
Each line names hits and unclear results; the compound was inactive in the other large screens (follow-up assays come after a bar, where shown).

CCC(=O)NC(=S)Nc1ccc(NC(=O)c2cc3ccccc3o2)c(OC)c1	none
COCCCN(CC(=O)O)S(=O)(=O)c1ccccc1	none
O=C(CCc1ccccc1)N1CCCC(Nc2ccc(F)cc2)C1 (configuration not stated)	none | KCNK9 inh conf inactive | Kir2-1 spec inactive | KCNK9 uninduced inactive
COc1ccccc1CNC(=O)c1csc(Cc2ccc(Cl)cc2)n1	KCNK3 inh -13.4 | KCNK9 inh conf inactive | Kir2-1 spec inactive | KCNK9 uninduced 26.0% | KCNK3 inh conf 122.3 | KCNK3 noninduced 0.136
CC(=O)NC1(c2ccccc2)CCN(Cc2nnnn2C(C)(C)C)CC1	none
NC(=S)N/N=C\c1c(OCc2ccccc2Cl)ccc2ccccc12	KCNK9 inh -10, KCNK3 inh -9.5 | KCNK9 inh conf 46% | Kir2-1 spec inactive | KCNK9 uninduced inactive | KCNK3 inh conf 101 | KCNK3 noninduced inactive
O=c1c2ccccc2[nH]c(=S)n1CCCN1CCC(Cc2ccccc2)CC1	none | KCNK9 inh conf inactive | Kir2-1 spec inactive | KCNK9 uninduced inactive
Fc1ccc(C(c2nnnn2C2CCCC2)N2CCc3ccccc32)cc1 (configuration not stated)	KCNK9 inh -9.51, KCNK3 inh -9.31 | KCNK9 inh conf 37.5% | Kir2-1 spec inactive | KCNK9 uninduced 46.5% | KCNK3 inh conf 107.3 | KCNK3 noninduced inactive
CC(C)(C)c1cc(OC(=O)c2ccccc2F)ccc1O	KCNK9 inh -10.4 | KCNK9 inh conf 33.5% | Kir2-1 spec inactive | KCNK9 uninduced 39.0% | KCNK3 inh conf 100.3 | KCNK3 noninduced inactive
Cc1ccc(O)c(C(=O)c2cnc3c(c2)COc2ccc(C)cc2-3)c1	KCNK9 inh -13 | KCNK9 inh conf 72% | Kir2-1 spec inactive | KCNK9 uninduced 40% | KCNK3 inh conf 113 | KCNK3 noninduced inactive
CC(C)(NC(=O)c1cc(Cl)c2ccccc2c1O)C(=O)O	none
Cc1nn(C)cc1/C=N/NC(=S)Nc1ccccc1	none
COc1cccc(CC2(CO)CCCN(Cc3sc(N4CCCC4)nc3Cl)C2)c1 (configuration not stated)	none | KCNK9 inh conf inactive | Kir2-1 spec inactive | KCNK9 uninduced inactive
C/C(=N\Nc1cc(C)nc(-c2ccccc2)n1)c1cccc([N+](=O)[O-])c1	KCNK9 inh -11, KCNK3 inh -9.7 | KCNK9 inh conf 50% | Kir2-1 spec inactive | KCNK9 uninduced 32% | KCNK3 inh conf 103 | KCNK3 noninduced inactive
Cc1ccc(/C=N/N2CCN(Cc3cccc4ccccc34)CC2)o1	none | KCNK9 inh conf inactive | Kir2-1 spec inactive | KCNK9 uninduced inactive
CCOP(=O)(O)c1ccccc1OCCOCCOc1ccccc1P(=O)(O)OCC	none
Cc1nc(SCc2ccc(Br)cc2)[nH]c(=O)c1C	none (no result: KCNK9 inh, KCNQ1 act, hERG rescue, KCNQ1 block)
NC(=O)c1ccccc1OCc1nc2ccccc2s1	none | KCNK9 inh conf inactive | Kir2-1 spec inactive | KCNK9 uninduced inactive
CCc1ccc(-c2cc(C)no2)cc1S(=O)(=O)N1CCOc2ccccc21	KCNK9 inh -12, KCNK3 inh -15 | KCNK9 inh conf 38% | Kir2-1 spec inactive | KCNK9 uninduced 42% | KCNK3 inh conf 125 | KCNK3 noninduced 0.14
COc1cccc(C2C3=C(N=c4s/c(=C\c5ccc(OCC(=O)O)cc5)c(=O)n42)c2ccccc2CC3)c1 (configuration not stated)	none (no result: KCNK3 inh) | KCNK9 inh conf inactive | Kir2-1 spec inactive | KCNK9 uninduced inactive
COc1cccc(C(=O)NCC(c2cccs2)N2CCc3ccccc32)c1 (configuration not stated)	KCNK9 inh -17, KCNK3 inh -14 (no result: PHOSPHO1 block) | KCNK9 inh conf 56% | Kir2-1 spec inactive | KCNK9 uninduced 37% | KCNK3 inh conf 135 | KCNK3 noninduced 0.12
CCN(CC)C(=O)COc1ccc(-c2ccccc2)cc1	KCNK9 inh -9.8, KCNK3 inh -10 | KCNK9 inh conf 41% | Kir2-1 spec inactive | KCNK9 uninduced inactive | KCNK3 inh conf 84 | KCNK3 noninduced inactive
COC(=O)Cc1ccc(N(Cc2ccccc2F)S(=O)(=O)c2ccc(Cl)cc2)cc1	KCNK9 inh -12 | KCNK9 inh conf 60% | Kir2-1 spec inactive | KCNK9 uninduced 40%
O=C(c1cccc(NS(=O)(=O)c2ccccc2)c1)N1CCCCC1	none (no result: PHOSPHO1 block)
CC1CC(C)CN(C(=O)c2ccc(S(=O)(=O)N3CC(C)CC(C)C3)cc2)C1 (configuration not stated)	none | KCNK9 inh conf inactive | Kir2-1 spec inactive | KCNK9 uninduced inactive
O=C(Cc1ccc(F)cc1)NCCc1cnc[nH]1	none
CC(C)Cn1cnc2c1c(=O)n(CC(=O)N(C)C)c(=O)n2Cc1ccccc1	none
CCOc1cc(CNc2ccccc2)cc(Br)c1OCC(=O)NC(C)(C)C	none
CCC(C)(C)n1nnnc1C(c1cccnc1)N1CCN(c2cccc(C(F)(F)F)c2)CC1 (configuration not stated)	KCNK9 inh -11 | KCNK9 inh conf 32% | Kir2-1 spec inactive | KCNK9 uninduced inactive
COc1cc2ncnc(N[C@H](C)c3ccccc3)c2cc1OC	none
c1ccc(-c2cc3c(N4CCN(c5ncccn5)CC4)ncnc3s2)cc1	none | KCNK9 inh conf inactive | Kir2-1 spec inactive | KCNK9 uninduced inactive
Cc1nn(-c2cccc(Cl)c2)c(Cl)c1/C=N/NC(=O)c1cccs1	KCNK9 inh -11 | KCNK9 inh conf 60% | Kir2-1 spec inactive | KCNK9 uninduced 31%
COc1ccc(NC(=O)c2oc3ccccc3c2NC(=O)c2ccc3c(c2)OCO3)cc1	KCNK9 inh -11, KCNK3 inh -9 | KCNK9 inh conf 58% | Kir2-1 spec inactive | KCNK9 uninduced inactive | KCNK3 inh conf 88 | KCNK3 noninduced inactive
CN1CCN(C2=C(NS(=O)(=O)c3cccs3)C(=O)c3ccccc3C2=O)CC1	none
COc1cc2c(c3oc(-c4ccccc4)cc(=O)c13)C=CC(C)(C)O2	KCNK9 inh -9.4, KCNK3 inh -8.8 | KCNK9 inh conf 44% | Kir2-1 spec inactive | KCNK9 uninduced inactive | KCNK3 inh conf 122 | KCNK3 noninduced 0.14
CCC(CC)C(=O)Nc1ccccc1-n1cccc1	none
O=Cc1c(OCc2ccccc2)ccc2ccccc12	KCNK9 inh -17, KCNK3 inh -11 | KCNK9 inh conf 64% | Kir2-1 spec inactive | KCNK9 uninduced 50% | KCNK3 inh conf 113 | KCNK3 noninduced 0.15
Cc1cccc(NS(=O)(=O)c2ccc(C)c(C(=O)NCC(c3ccco3)N3CCCCC3)c2)c1 (configuration not stated)	none (no result: KCNK9 inh, KCNQ1 act, hERG rescue, KCNQ1 block, PHOSPHO1 block)
